Screens (PubChem BioAssay)
OX1R antag-1 – blocks the human orexin 1 receptor; AID 434989; O43613; 0.43% of 330,000 active; CHO/OX1R cells, Fluo-8 calcium fluorescence, orexin A; inhibition, % at 5 µM;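 active = inhibition above its plate's threshold, mean inhibition of all tested compounds on the plate plus 3 SD, cut at about 37% in these data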;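 also: 0% = orexin A challenge wells and 100% = SB-334867-A antagonist wells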
Target sequence (O43613 whole entry, looked up): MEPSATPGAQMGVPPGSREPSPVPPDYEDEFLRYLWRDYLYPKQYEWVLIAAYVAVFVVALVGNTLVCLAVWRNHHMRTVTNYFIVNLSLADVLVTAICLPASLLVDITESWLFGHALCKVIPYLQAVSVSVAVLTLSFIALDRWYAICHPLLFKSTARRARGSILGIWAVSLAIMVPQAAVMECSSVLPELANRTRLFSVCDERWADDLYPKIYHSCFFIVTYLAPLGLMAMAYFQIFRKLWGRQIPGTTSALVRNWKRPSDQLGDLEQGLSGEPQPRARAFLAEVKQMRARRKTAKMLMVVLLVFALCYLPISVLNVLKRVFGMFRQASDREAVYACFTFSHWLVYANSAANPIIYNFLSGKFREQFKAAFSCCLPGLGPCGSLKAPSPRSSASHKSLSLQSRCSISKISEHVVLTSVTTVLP
OXTR potentiator – human OXTR potentiation. P30559. CHO-OTR cells, Fluo-8 calcium fluorescence, potentiator mode; 0% = oxytocin EC15, 100% = EC100. activation, % at 3 µM. 0.061% of 320,000 active;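 active = activation above that plate's cutoff, the mean activation of tested compounds plus 3 SD, cut at about 6.6% in these data, passing the limit was not always enough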;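 also: 100% uses oxytocin at 75 nM as the full agonist control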
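assay system = CHO-OTR cells, human receptor | schedule = compound 6 min at room temperature before oxytocin, 100 s read | detection = Fluo-8 intracellular calcium fluorescence, ex 470-495, em 515-575 nm | evaluation = normalized max/min fluorescence ratio, % activation | control set = EC15 oxytocin alone as 0%, 75 nM oxytocin (EC100) as 100%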
OX1R antag-2 – OX1R (human) antagonism; AID 485270; 1.8% of 330,000 active; OX1R-expressing cells, FRET antagonist read-out; O43613; inhibition, % at 6.6 µM; in the data active = inhibition mostly above about 38%, no sharp cut-off; inactive = mostly below about 40%;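 also: 0% = agonist challenge alone and 100% = reference antagonist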
V1R ag counter – activates human V1a receptor in oxytocin agonist counter-screen; CHO-V1R cells, Fluo-8 calcium fluorescence, agonist mode; 0% DMSO, 100% 3 nM vasopressin; activation, % at 3 µM; 0.25% of 320,000 active; AID 2797;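 active = activation above the mean activation of all tested compounds plus 3 SD, per screening run, cut at about 20% in these data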;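 also: signal is peak over basal fluorescence ratio across a 100 second FLIPR read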
OXTR ag – agonists of human oxytocin receptor. P30559. CHO-OTR cells, Fluo-8 calcium fluorescence; normalized: DMSO 0%, oxytocin 100%. activation, % at 3 µM. 0.32% of 320,000 active. AID 2435;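 active = activation above the mean of all tested compounds plus 3 SD, cutoff set per screening run, cut at about 20% in these data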;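 also: peak over basal fluorescence ratio from a 100 s FLIPR kinetic read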
CHO parental Ca – signal in parental CHO cells, OX1R antagonist counter-screen; parental CHO-K1, ATP-induced calcium, Fluo-8 fluorescence; inhibition, % at 5.6 µM; 0.63% of 330,000 active;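 active = inhibition above that plate's mean sample inhibition plus 3 SD, cut at about 26% in these data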;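 also: 0% = ATP-challenged DMSO wells and 100% = DMSO wells without ATP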
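Material: parental CHO cells / Compound: single nominal dose of 5.6 µM per compound / Signal: Fluo-8 fluorescence / Replicates: singlicate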
OXTR ag confirm – confirmation of human oxytocin receptor agonists | shares compounds with OXTR ag | CHO-OTR cells, Fluo-8 calcium fluorescence, agonist | activation, % at 3 µM | 20% of 390 active | AID 434963;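 active = mean activation above about 20% derived from the earlier single-dose screen, limit read from the data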;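 also: peak over minimum fluorescence ratio per well during a 100 second FLIPR read; 0% = DMSO alone and 100% = oxytocin high control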
V1R ag counter 3x – V1R agonism in triplicate, counter-screen for OXTR agonists. shares compounds with OXTR ag. CHO-V1R cells, Fluo-8 calcium fluorescence, agonist. activation, % at 3 µM. 10% of 390 active;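 active = mean activation over triplicate exceeds the hit threshold set in the earlier primary screen, cut at about 20% in these data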;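 also: peak over basal fluorescence ratio within a 100 second read; 0% = DMSO alone and 100% = 3 nM vasopressin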
Active calls of the source: *; . = no result shown. A selection: hits, their analogues and other compounds. The true share with any hit is near 2.7%.

SMILES	OX1R antag-1	OXTR potentiator	OX1R antag-2	V1R ag counter	OXTR ag	CHO parental Ca	OXTR ag confirm	V1R ag counter 3x
CCC1Oc2ccccc2N(CC(=O)NCCc2ccc(OC)c(OC)c2)C1=O (configuration not stated)	-25	-9	30	1	0	-18	.	.
CCCCC1(c2ccc(F)cc2)NC(=O)N(CC(=O)Nc2ccc(N3CCOCC3)cc2)C1=O (configuration not stated)	14	-11	5	12	21*	5	10	9
OCC[C@H]1C[C@H](O)[C@@H](O)[C@@]2(Cc3ccccc3O2)O1	-8	-1	1	1	2	8	.	.
COc1ccc(-n2c(O)c(/C=N/NS(=O)(=O)c3ccc(C)cc3)c3ccccc3c2=O)cc1OC	-1	-16	10	9	32*	2	15	13
COc1ccccc1CCNCc1ccc(OC)c(OCc2ccccc2)c1	2	-11	-3	13	22*	-4	12	9
COc1ccc2[nH]c(C(=O)O)c(NS(=O)(=O)c3ccc(C)cc3C)c2c1	-14	-6	19	0	-1	-16	.	.
O=C(Nc1ccc2ccccc2c1)c1cnccn1	14	-8	2	1	1	-13	.	.
Cc1cccc(C(=O)NC(=S)NNC(=O)Cc2ccccc2)c1	1	-11	11	8	25*	11	45*	58*
CCOC(=O)c1c(C)[nH]c(C(=O)COC(=O)c2ccc(O)cc2O)c1C	-4	-5	11	3	2	2	.	.
COc1cc(CNCCc2c[nH]c3ccccc23)ccc1OCc1ccccc1F	12	-10	7	11	22*	6	13	5
Cc1ccc2cc(C)c3nnc(SCc4ccc(C(=O)O)cc4)n3c2c1C	5	3	6	2	2	2	.	.
O=C(N/N=C/c1ccc(-n2ccnc2)cc1)c1cccs1	-28	-8	16	2	0	0	.	.
Cc1nn2c(-c3ccccc3)nnc2c2ccccc12	-13	4	64*	-2	-2	-18	.	.
Cc1cc(C)c2c(=O)n(CC(=O)NC3CCCC3)sc2n1	8	-2	1	4	4	4	.	.
CC(=O)OCCCNc1cc(Sc2nc3ccccc3s2)c2nonc2c1[N+](=O)[O-]	-1	-5	30	0	0	7	.	.
COc1ccc(OCC(O)CNCCOc2ccccc2OC)c(C(C)(C)C)c1 (configuration not stated)	-12	-9	2	10	22*	-2	7	2
CC(OC(=O)CNC(=O)COc1ccccc1)C(=O)N(C)Cc1ccccc1 (configuration not stated)	4	-7	8	-1	-1	-14	.	.
CN(C)Cc1c(O)ccc2oc(Cc3ccccc3)cc12	6	-19	26	14	23*	10	1	1
CC(=O)Nc1ccc(NC(=O)COC(=O)C2(c3ccc(Cl)cc3)CCCC2)cc1	-12	-11	17	18	20*	-4	13	12
Nc1ccc(Br)c2c1C(=O)c1ccccc1C2=O	-14	-13	35	10	34*	-28	6	3
CCC1(c2ccc(F)cc2)NC(=O)N(CC(=O)Nc2ccc(N3CCCCC3)cc2)C1=O (configuration not stated)	-12	-18	-10	15	27*	1	16	14
Cc1cccc(OCC(O)Cn2c(=N)n(Cc3ccccc3)c3ccccc32)c1 (configuration not stated)	18	-13	-8	18	31*	19	7	6
O=C(Nc1cccc([N+](=O)[O-])c1)c1cc2ccccc2cc1O	24	-9	51*	14	25*	36*	16	13
